≈ marks a conversion by molar mass, not a printed value. Calls of active or inactive are those of the source. The calls are words filed in the database; no cut-off is given here.
Columns and labels:
[1] = test system: Saccharomyces cerevisiae; experiment: Antimicrobial activity against Saccharomyces cerevisiae BY4741 after 24 hrs by two fold serial dilution method; assay type: functional; conditions: BY4741, 24 h
Outline: (§1)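 Broth microdilution per EUCAST. Yeasts diluted to 2 × 10^5 cells/mL in YNB with 2% glucose, pH 4.6. Compound stocks 10 mg/mL in DMSO, twofold serial dilutions, 1% DMSO final. Drug-free and sterility controls included. Incubated 24 h at 34 °C. MIC is the lowest concentration giving OD450 ≤50% of the compound-free culture. For S. cerevisiae, YNB was supplemented with Complete Supplement Mixture.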

[2] = test system: Escherichia coli; experiment: Antimicrobial activity against Escherichia coli; assay type: functional
[3] = test system: Pseudomonas aeruginosa; experiment: Antimicrobial activity against Pseudomonas aeruginosa; assay type: functional
[4] = test system: Candida tropicalis; experiment: Antimicrobial activity against Candida tropicalis ATCC 75 after 24 hrs by two fold serial dilution method; assay type: functional; conditions: ATCC 75, 24 h; outline: as §1
[5] = test system: Pichia kudriavzevii; experiment: Antimicrobial activity against Candida krusei ATCC 6258 after 24 hrs by two fold serial dilution method; assay type: functional; conditions: ATCC 6258, 24 h; outline: as §1
[6] = test system: Staphylococcus aureus; experiment: Antimicrobial activity against Staphylococcus aureus; assay type: functional
[7] = Selectivity index, ratio of IC50 for human HeLa cells to MIC for Candida albicans CAF2-1
Outline: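 SI = HeLa IC50 (SRB assay, 48 h) divided by the C. albicans CAF2-1 MIC (YNB pH 4.6, 24 h, 34 °C broth microdilution).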

[8] = test system: Candida parapsilosis; experiment: Antimicrobial activity against Candida parapsilosis ATCC 22019 after 24 hrs by two fold serial dilution method; assay type: functional; conditions: Lodderomyces parapsilosis, ATCC 22019, 24 h; outline: as §1
[9] = test system: Nakaseomyces glabratus; experiment: Antimicrobial activity against Candida glabrata after 24 hrs by two fold serial dilution method; assay type: functional; outline: as §1
[10] = test system: HeLa; experiment: Cytotoxicity against human HeLa cells after 48 hrs by SRB assay; assay type: cell-based
Outline: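 Sulforhodamine B assay in HeLa cells (DMEM + 10% FBS, 37 °C, 5% CO2), seeded at 10^4 cells/well. After 24 h, cells were PBS-washed and exposed to twofold dilutions from 100 μg/mL for 48 h. A day-1 plate was fixed as baseline. OD492 growth = (treated d3 − d1)/(DMSO d3 − d1) × 100. IC50 was obtained by dose–response curve fitting.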

[11] = test system: Candida albicans; experiment: Antibiofilm activity against Candida albicans CAF2-1 assessed as reduction in metabolic activity after 48 hrs by XTT assay; assay type: functional; conditions: CAF2-1, 48 h
[12] = test system: Candida albicans; experiment: Antimicrobial activity against Candida albicans CAF2-1 after 24 hrs by two fold serial dilution method; assay type: functional; conditions: CAF2-1, 24 h; outline: as §1
[13] = test system: Candida albicans; experiment: Antimicrobial activity against Candida albicans CAF2-1 assessed as accumulation of dark corpuscles in nucleus at 1 ug/ml after 4 hrs by uranyl acetate/lead citrate staining based transmission electron microscopy; assay type: functional, organism-based
Outline: (§2)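 CAF2-1 grown in YNB pH 4.6 at 37 °C for 2 h. Compound (1 mg/mL DMSO stock) then added at 1 or 2 μg/mL. DMSO-treated and untreated controls. Samples taken at 4 and 18 h and pelleted. Prefixed in 3% glutaraldehyde–2% paraformaldehyde in 0.07 M phosphate pH 7, postfixed in 1% OsO4, ethanol-dehydrated and embedded in LR White. 0.08 μm sections stained with uranyl acetate/lead citrate and viewed by TEM.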

[14] = test system: Candida albicans; experiment: Antimicrobial activity against Candida albicans CAF2-1 assessed as cytoplasmic content disorganization at 2 ug/ml after 18 hrs by uranyl acetate/lead citrate staining based transmission electron microscopy; assay type: functional, organism-based; outline: as §2
[15] = test system: Candida albicans; experiment: Antimicrobial activity against Candida albicans CAF2-1 assessed as cytoplasmic content disorganization at 1 ug/ml after 18 hrs by uranyl acetate/lead citrate staining based transmission electron microscopy; assay type: functional, organism-based; outline: as §2
[16] = test system: Candida albicans; experiment: Antimicrobial activity against Candida albicans CAF2-1 assessed as breakage zones of plasmic membrane at 2 ug/ml after 18 hrs by uranyl acetate/lead citrate staining based transmission electron microscopy; assay type: functional, organism-based; outline: as §2
[17] = test system: Candida albicans; experiment: Antimicrobial activity against Candida albicans CAF2-1 assessed as punctual disruption of nuclear membrane at 1 ug/ml after 4 hrs by uranyl acetate/lead citrate staining based transmission electron microscopy; assay type: functional, organism-based; outline: as §2
[18] = test system: Candida albicans; experiment: Antimicrobial activity against Candida albicans CAF2-1 assessed as accumulation of dark corpuscles in nucleus at 2 ug/ml after 4 hrs by uranyl acetate/lead citrate staining based transmission electron microscopy; assay type: functional, organism-based; outline: as §2
[19] = test system: Candida albicans; experiment: Antimicrobial activity against Candida albicans CAF2-1 assessed as punctual disruption of nuclear membrane at 2 ug/ml after 4 hrs by uranyl acetate/lead citrate staining based transmission electron microscopy; assay type: functional, organism-based; outline: as §2
[20] = test system: Candida albicans; experiment: Antimicrobial activity against Candida albicans CAF2-1 assessed as breakage zones of plasmic membrane at 1 ug/ml after 18 hrs by uranyl acetate/lead citrate staining based transmission electron microscopy; assay type: functional, organism-based; outline: as §2

CCCCCCCC[C@@H]1CCCc2[nH]c(C)c(OC)c(=O)c21
MIC [1]: > 32 µg/mL | MIC [2]: > 32 µg/mL | MIC [3]: > 32 µg/mL | MIC [4]: > 32 µg/mL | MIC [5]: 32 µg/mL (≈ 105 µM) | MIC [6]: > 32 µg/mL | Selectivity Index [7]: 1.5 | MIC [8]: 32 µg/mL (≈ 105 µM) | MIC [9]: > 32 µg/mL | IC50 [10]: 24.7 µg/mL (≈ 80.9 µM) | MIC [11]: 32 µg/mL (≈ 105 µM) | MIC [12]: 16 µg/mL (≈ 52.4 µM)

CC[C@H](C)C[C@H](C)CCCCCCCCC(=O)N[C@H]1C[C@@H](O)[C@@H](NCCN)NC(=O)[C@@H]2[C@@H](O)CCN2C(=O)[C@H]([C@H](O)CCN)NC(=O)[C@H]([C@H](O)[C@@H](O)c2ccc(O)cc2)NC(=O)[C@@H]2C[C@@H](O)CN2C(=O)[C@H]([C@@H](C)O)NC1=O [CASPOFUNGIN]
MIC [1]: 0.3 µg/mL (≈ 0.274 µM) | MIC [4]: 0.5 µg/mL (≈ 0.457 µM) | MIC [5]: 0.1 µg/mL (≈ 0.0915 µM) | Selectivity Index [7]: >400 | MIC [8]: 1 µg/mL (≈ 0.915 µM) | MIC [9]: 0.1 µg/mL (≈ 0.0915 µM) | IC50 [10]: > 100 µg/mL | MIC [11]: 0.1 µg/mL (≈ 0.0915 µM) | MIC [12]: 0.3 µg/mL (≈ 0.274 µM)

OC(Cn1cncn1)(Cn1cncn1)c1ccc(F)cc1F [FLUCONAZOLE]
MIC [1]: 16 µg/mL (≈ 52.2 µM) | MIC [4]: 4 µg/mL (≈ 13.1 µM) | MIC [5]: 32 µg/mL (≈ 104 µM) | Selectivity Index [7]: >200 | MIC [8]: 4 µg/mL (≈ 13.1 µM) | MIC [9]: > 128 µg/mL | IC50 [10]: > 100 µg/mL | MIC [11]: > 256 µg/mL | MIC [12]: 0.5 µg/mL (≈ 1.63 µM)

CCCCCCCCc1ccc(OC)c2[nH]c(C)c(OC)c(=O)c12
MIC [1]: > 32 µg/mL | MIC [2]: > 32 µg/mL | MIC [3]: > 32 µg/mL | MIC [4]: > 32 µg/mL | MIC [5]: > 32 µg/mL | MIC [6]: > 32 µg/mL | Selectivity Index [7]: 1.8 | MIC [8]: > 32 µg/mL | MIC [9]: > 32 µg/mL | IC50 [10]: 14.4 µg/mL (≈ 43.4 µM) | MIC [11]: 16 µg/mL (≈ 48.3 µM) | MIC [12]: 8 µg/mL (≈ 24.1 µM)

CCCCCCCC[C@H]1CC[C@@H](O)c2[nH]c(C)c(OC)c(=O)c21
MIC [1]: > 32 µg/mL | MIC [4]: > 32 µg/mL | MIC [5]: 32 µg/mL (≈ 99.5 µM) | Selectivity Index [7]: 1.6 | MIC [8]: > 32 µg/mL | MIC [9]: > 32 µg/mL | IC50 [10]: 50 µg/mL (≈ 156 µM) | MIC [11]: 16 µg/mL (≈ 49.8 µM) | MIC [12]: 32 µg/mL (≈ 99.5 µM)

CCCCCCCC[C@H]1CC[C@@H](OC)c2[nH]c(C)c(OC)c(=O)c21
MIC [1]: > 32 µg/mL | MIC [2]: > 32 µg/mL | Activity [13]: Active | MIC [3]: > 32 µg/mL | Activity [14]: Active | MIC [4]: > 32 µg/mL | MIC [5]: > 32 µg/mL | MIC [6]: > 32 µg/mL | Selectivity Index [7]: 5 | MIC [8]: > 32 µg/mL | Activity [15]: Active | Activity [16]: Active | Activity [17]: Active | Activity [18]: Active | MIC [9]: > 32 µg/mL | Activity [19]: Active | IC50 [10]: 20 µg/mL (≈ 59.6 µM) | MIC [11]: 8 µg/mL (≈ 23.8 µM) | Activity [20]: Active | MIC [12]: 4 µg/mL (≈ 11.9 µM)

CCCCCCCC[C@@H]1CCCc2[nH]c(CO)c(OC)c(=O)c21
MIC [1]: > 32 µg/mL | MIC [4]: > 32 µg/mL | MIC [5]: 32 µg/mL (≈ 99.5 µM) | Selectivity Index [7]: 0.8 | MIC [8]: > 32 µg/mL | MIC [9]: > 32 µg/mL | IC50 [10]: 24.4 µg/mL (≈ 75.9 µM) | MIC [11]: 16 µg/mL (≈ 49.8 µM) | MIC [12]: 32 µg/mL (≈ 99.5 µM)

COc1c(C)n(OC)c2c(c1=O)[C@@H](CCCCCc1ccccc1)CCC2
MIC [1]: 16 µg/mL (≈ 43.3 µM) | MIC [2]: > 32 µg/mL | Activity [13]: Active | MIC [3]: > 32 µg/mL | Activity [14]: Active | MIC [4]: 32 µg/mL (≈ 86.6 µM) | MIC [5]: 32 µg/mL (≈ 86.6 µM) | MIC [6]: > 32 µg/mL | Selectivity Index [7]: 0.3 | MIC [8]: 2 µg/mL (≈ 5.41 µM) | Activity [15]: Active | Activity [16]: Active | Activity [17]: Active | Activity [18]: Active | MIC [9]: 32 µg/mL (≈ 86.6 µM) | Activity [19]: Active | IC50 [10]: 9.5 µg/mL (≈ 25.7 µM) | MIC [11]: 32 µg/mL (≈ 86.6 µM) | Activity [20]: Active | MIC [12]: 32 µg/mL (≈ 86.6 µM)

CCCCCCCC[C@H]1CCC(=O)c2[nH]c(C)c(OC)c(=O)c21
MIC [1]: > 32 µg/mL | MIC [2]: > 32 µg/mL | MIC [3]: > 32 µg/mL | MIC [4]: > 32 µg/mL | MIC [5]: 16 µg/mL (≈ 50.1 µM) | MIC [6]: > 32 µg/mL | Selectivity Index [7]: 0.7 | MIC [8]: 4 µg/mL (≈ 12.5 µM) | MIC [9]: > 32 µg/mL | IC50 [10]: 23.4 µg/mL (≈ 73.3 µM) | MIC [11]: 16 µg/mL (≈ 50.1 µM) | MIC [12]: 32 µg/mL (≈ 100 µM)

CCCCCCCC[C@H]1CCCc2c1c(=O)c(OC)c(C)n2OC
MIC [1]: 16 µg/mL (≈ 47.7 µM) | MIC [2]: > 32 µg/mL | MIC [3]: > 32 µg/mL | MIC [4]: 32 µg/mL (≈ 95.4 µM) | MIC [5]: 16 µg/mL (≈ 47.7 µM) | MIC [6]: > 32 µg/mL | Selectivity Index [7]: 1 | MIC [8]: 2 µg/mL (≈ 5.96 µM) | MIC [9]: 32 µg/mL (≈ 95.4 µM) | IC50 [10]: 16.1 µg/mL (≈ 48 µM) | MIC [11]: 16 µg/mL (≈ 47.7 µM) | MIC [12]: 16 µg/mL (≈ 47.7 µM)

COc1c(C)[nH]c2c(c1=O)[C@@H](CCCCCc1ccccc1)CC[C@H]2OC
MIC [1]: > 32 µg/mL | MIC [2]: > 32 µg/mL | MIC [3]: > 32 µg/mL | MIC [4]: > 32 µg/mL | MIC [5]: > 32 µg/mL | MIC [6]: > 32 µg/mL | Selectivity Index [7]: 0.4 | MIC [8]: > 32 µg/mL | MIC [9]: > 32 µg/mL | IC50 [10]: 11.9 µg/mL (≈ 32.2 µM) | MIC [11]: 32 µg/mL (≈ 86.6 µM) | MIC [12]: 32 µg/mL (≈ 86.6 µM)

CCCCCCCC[C@@H]1CCCc2c1c(=O)c(OC)c(CO)n2OC
MIC [1]: > 32 µg/mL | MIC [2]: > 32 µg/mL | MIC [3]: > 32 µg/mL | MIC [4]: > 32 µg/mL | MIC [5]: > 32 µg/mL | MIC [6]: > 32 µg/mL | Selectivity Index [7]: 0.8 | MIC [8]: > 32 µg/mL | MIC [9]: > 32 µg/mL | IC50 [10]: 26.6 µg/mL (≈ 75.7 µM) | MIC [11]: 16 µg/mL (≈ 45.5 µM) | MIC [12]: 32 µg/mL (≈ 91 µM)
